Efflux pump mplx: blocks antifungal efflux pumps in multiplex yeast assay; S. cerevisiae Candida pump triplex, Nile Red efflux; inhibition, % at 10 µM; actives 0.44% (n = 330,000); AID 485275;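 active = plate passing quality check with inhibition over a set limit, or well fluorescence over plate mean plus 4 SD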;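 note: Nile Red retained in pooled yeast measured as flow cytometry median fluorescence; 0% = buffer negative control and 100% = Enniatin B positive control; higher means more Nile Red kept so more efflux inhibition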
AHR activator: activators of human aryl hydrocarbon receptor | activation, % at 5 µM | AID 2796 | AHR-responsive luciferase reporter cells, luminescence | actives 2.5% (n = 320,000) | P35869; in the data active = activation above about 47%;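 note: 0% = vehicle wells and 100% = reference agonist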
Target sequence (P35869 whole entry, looked up): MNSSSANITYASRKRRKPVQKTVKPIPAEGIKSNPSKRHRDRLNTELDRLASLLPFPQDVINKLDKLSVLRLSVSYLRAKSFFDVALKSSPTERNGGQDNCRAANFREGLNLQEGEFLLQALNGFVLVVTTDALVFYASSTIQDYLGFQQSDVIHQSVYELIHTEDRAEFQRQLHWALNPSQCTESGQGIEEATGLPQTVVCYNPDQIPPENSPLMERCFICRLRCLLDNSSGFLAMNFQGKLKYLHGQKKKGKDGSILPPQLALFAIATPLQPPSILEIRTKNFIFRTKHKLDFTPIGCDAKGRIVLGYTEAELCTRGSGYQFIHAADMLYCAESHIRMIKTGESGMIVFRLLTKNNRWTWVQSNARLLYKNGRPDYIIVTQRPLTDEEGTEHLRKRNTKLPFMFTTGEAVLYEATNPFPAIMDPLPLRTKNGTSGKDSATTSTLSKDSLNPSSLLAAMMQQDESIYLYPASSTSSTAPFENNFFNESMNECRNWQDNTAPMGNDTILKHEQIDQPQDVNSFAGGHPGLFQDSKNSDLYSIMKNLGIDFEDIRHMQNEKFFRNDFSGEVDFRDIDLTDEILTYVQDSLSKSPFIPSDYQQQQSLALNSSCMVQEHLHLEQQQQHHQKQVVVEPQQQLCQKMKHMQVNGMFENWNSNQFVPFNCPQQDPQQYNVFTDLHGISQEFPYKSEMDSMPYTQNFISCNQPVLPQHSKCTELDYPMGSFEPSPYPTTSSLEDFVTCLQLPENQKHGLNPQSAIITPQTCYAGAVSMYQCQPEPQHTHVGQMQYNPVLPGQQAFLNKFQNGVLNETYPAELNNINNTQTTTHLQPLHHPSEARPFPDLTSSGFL
SMARCA2 activ: activators of SMARCA2 function; activation, % at 9.1 µM; AID 652017; actives 1% (n = 370,000); MG213 cells, MMTV-luciferase reporter, dexamethasone, overnight; in the data active = activation above about 7.8%;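 note: 0% = vehicle wells and 100% = reference activator wells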
TAG inh: triacylglycerol accumulation inhibition | H9c2 cells, Nile Red lipid (TAG) fluorescence; cells loaded with 200 µM oleic acid | inhibition, % at 12.5 µM | actives 0.66% (n = 230,000);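 active = pattern-corrected inhibition of lipid staining of at least 50% with the nuclear-stain viability signal not falling by more than 50%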;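 note: 0% = DMSO wells and 100% = triacsin C control wells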
TbMetRS inhib: blocks T. brucei methionyl-tRNA synthetase activity; inhibition, % at 11.9 µM; purified T. brucei MetRS, ATP depletion, Kinase-Glo luminescence; actives 0.4% (n = 360,000); AID 624268;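 active = inhibition above a per-plate cutoff of the control wells' mean inhibition plus 3 SD, cut at about 5.5% in these data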;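 note: 0% = DMSO wells median and 100% = median of wells with control inhibitor compound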
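Material: T. brucei methionyl-tRNA synthetase, purified; reagent: substrates ATP, L-methionine and bulk Escherichia coli tRNA; dosing: 11.9 µM single point; timing: 15 min plus 2 h at 25 °C; detection: luminescence of leftover ATP; evaluation: % inhibition; control set: DMSO-only wells as low control; replicates: singlicate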
Starred values were filed as active, the others as inactive; · = no result shown. An excerpt weighted towards active compounds, which were near 4.1% of everything screened.

SMILES | Efflux pump mplx | AHR activator | SMARCA2 activ | TAG inh | TbMetRS inhib
Cc1cc(C)c(C(=O)N2CCCC(Nc3ccc(C)c(C)c3)C2)o1 (centres undefined) | 0 | 63* | 1 | · | 0
CCn1c(SCC(=O)N/N=C/c2cccc(Oc3ccccc3)c2)nnc1-c1ccccc1 | · | · | -3 | · | ·
O=C(C1CCCC1)N1CCCC(Nc2ccc(F)cc2)C1 (centres undefined) | 0 | 5 | -2 | -18 | 0
COC(=O)C1CN(C2CCCC2)CCS(=O)(=O)N1Cc1ccc(C(F)(F)F)cc1 (centres undefined) | · | · | -3 | · | ·
COc1ccccc1N/C=C/c1onc(C)c1[N+](=O)[O-] | 0 | 54* | 1 | -5 | 0
COC(=O)c1cc2c(c3c4cc(C)ccc4n(S(=O)(=O)c4ccc(C)cc4)c13)C(=O)N(C)C2 | · | · | -6 | · | ·
CCCOC(=O)C1=C(C)N(C)C(=O)NC1c1cc2c(cc1[N+](=O)[O-])OCO2 (centres undefined) | 0 | 60* | 2 | 11 | 1
CCn1c2ccc(F)cc2c2nc3ccccc3nc21 | 0 | 59* | 0 | 7 | 0
Cc1ccc(-c2cn3cccnc3n2)cc1NC(=O)c1c(-c2ccccc2Cl)noc1C | 0 | 48* | 0 | · | -1
O[C@@H](Cc1ccccc1)[C@@H](/C=C/c1ccccc1)NCCc1ccccc1 | · | · | -3 | · | ·
COc1cccc(-c2cc(C(C)=O)c3n(c2=O)CCC3)c1OC | · | · | -1 | · | ·
CC1CCN(c2ccc(C(=O)O)cc2NS(=O)(=O)c2cccc3cccnc23)CC1 | · | · | -3 | · | ·
COc1ccc2c(c1)C1=NN(/C(C)=C\C(C)=O)C(c3ccccc3)C1CC2 (centres undefined) | 0 | 84* | 5 | · | 0
COC(=O)C(=Cc1ccc(-c2ccsc2C(=O)OC)o1)C(=O)OC | 0 | 1 | 7.9* | 1 | 0
COc1ccc(-c2sc3cc4c(cc3c2C#CCO)OCO4)cc1 | 0 | 77* | -1 | -46 | 0
O=[N+]([O-])c1ccc2nc(SCc3cn4cc(Cl)ccc4n3)[nH]c2c1 | 0 | 78* | -1 | · | 3
O=C(CSc1nnc(COc2ccc(Cl)cc2)n1Cc1ccco1)Nc1cccc2ccccc12 | · | · | -4 | · | ·
O=C(c1cccn2c(=O)c3cc(Cl)ccc3nc12)N1CCN(Cc2ccc3c(c2)OCO3)CC1 | 1 | 70* | -1 | · | -1
N#CCSc1nc2ccccc2c2nc3ccccc3n12 | 0 | 48* | 6 | · | 0
Cc1cccc(NC(=O)c2ccc(-n3cccn3)c([N+](=O)[O-])c2)c1 | 0 | -1 | 1 | 2 | 0
CCCCn1c(O)c(/C=C2\C=NN=C2c2ccccc2)sc1=S | 0 | 66* | -1 | · | 0
Nc1ccccc1O | 0 | 74* | · | · | 0
COc1cc2c(C)nc3onc(-c4ccccc4)c3c2cc1OC | 0 | 71* | -1 | 20 | 1
CCCS(=O)(=O)n1nc(-c2ccc(Br)cc2)cc1N | 0 | 58* | 0 | 0 | 1
COc1cccc(C(=O)OCC(=O)NCc2ccc3c(c2)OCO3)c1OC | 0 | 1 | -2 | -8 | 0
SMILES | Efflux pump mplx | AHR activator | SMARCA2 activ | TAG inh | TbMetRS inhib
COc1ccc(C(=O)Nc2cc(OC)c(Cl)cc2OC)cc1 | 0 | 42 | 2 | -8 | 0
O=C(/C=C/c1c(F)cccc1Cl)Nc1cccnc1 | 0 | 50* | 3 | 5 | -1
O=C(NC(=S)Nc1cccc(NC(=S)NC(=O)c2ccccc2)c1)c1ccccc1 | · | · | 0 | 2 | 1
CCc1nnc(NS(=O)(=O)c2ccc(N/C=C\C(=O)c3cccc(OC)c3)cc2)s1 | 0 | 10 | 7.9* | 8 | 0
CCOc1c2ccc(C(=O)NCC34CC5CC(CC(C5)C3)C4)cc2nn1CC | 0 | 51* | 0 | · | 0
CCCCCCCCN1C(=O)[C@@H](CC(=O)NCCCOCCCC)C[C@@]2(C(=O)OC)C1=C[C@H](COCc1ccccc1)O[C@@H]2C | · | · | 0 | · | ·
Cc1cccc(NC(=O)CC2Nc3cccc4cccc(c34)NC2=O)c1 (centres undefined) | 0 | 75* | -1 | · | -1
CN1CCN(c2ccc3c(c2)Oc2ccccc2CN(Cc2cn(Cc4ccc(C(F)(F)F)cc4)nn2)S3(=O)=O)CC1 | · | · | 6 | · | ·
CCCn1c(=N)c(C#N)cc2c(=O)n3ccccc3nc21 | 0 | 85* | -5 | · | 0
Nn1c(SCc2ccc(F)cc2)nnc1-c1cccnc1 | 0 | 2 | -3 | 0 | -1
O=C(Nc1ccc(Cl)cc1)Nc1cccc(C(=O)O)c1 | 0 | -12 | 7 | · | 1
Cc1ccc(O)c(N=NC2=C(O)CC(C)(C)CC2=O)c1 | 0 | 38 | 2 | · | -1
Cc1ccc(NC(=O)Cc2ccc(OC(F)F)cc2)c(S(=O)(=O)N2CCOCC2)c1 | · | · | -5 | · | ·
N#Cc1ccccc1NC(=O)CSc1nnc(-c2ccccc2)n1-c1ccccc1 | 0 | 65* | -3 | -18 | -2
